The list is not random: actives were taken first. Their share in the collection is about 2.6%.
SENP1 inh – human SENP1 catalytic domain inhibitors, primary screen, biochemical, FRET, uHTS; hit rate 0.21% among 360,000; inhibition, % at 10 µM; recombinant SENP1 catalytic domain, CyPet-SUMO1-YPet FRET cleavage; Sentrin-specific protease 1 (Homo sapiens), Q9P0U3;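 active = inhibition at least 30% at 10 µM, raw YFP signal under a set limit, fluorescence ratio 0.5 to 1.5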
Target sequence (Q9P0U3 419-644 limits assumed): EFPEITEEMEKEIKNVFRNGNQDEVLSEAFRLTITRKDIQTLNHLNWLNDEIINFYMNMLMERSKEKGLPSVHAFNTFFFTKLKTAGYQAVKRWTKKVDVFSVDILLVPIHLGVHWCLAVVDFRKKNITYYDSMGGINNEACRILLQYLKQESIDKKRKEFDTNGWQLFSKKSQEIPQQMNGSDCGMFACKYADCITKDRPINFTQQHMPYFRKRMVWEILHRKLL
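Assay system – human recombinant His6-tagged SENP1 catalytic domain enzyme · Input – SENP1 enzyme, 20 pM final · Buffer or medium – Tris pH 8 buffer plus EDTA, NaCl, BME, BSA, NP40, catalase · Schedule – 50 min reaction at room temperature · Technique – FRET read of cyan and yellow fluorescence · Control set – no-enzyme wells low, DMSO-plus-enzyme wells high control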
SENP8 block-1 – human SENP8 protease inhibitors, primary screen, biochemical, fluorescence, Nedd8 protein substrate, uHTS | Sentrin-specific protease 8 (Homo sapiens), Q96LD8 | recombinant SENP8 | inhibition, % at 20 µM | hit rate 0.64% among 360,000 | AID 602440, 2012; in the data active = inhibition mostly above about 40%, no sharp cut-off; inactive = mostly below about 27%
Target sequence (Q96LD8 whole entry, looked up): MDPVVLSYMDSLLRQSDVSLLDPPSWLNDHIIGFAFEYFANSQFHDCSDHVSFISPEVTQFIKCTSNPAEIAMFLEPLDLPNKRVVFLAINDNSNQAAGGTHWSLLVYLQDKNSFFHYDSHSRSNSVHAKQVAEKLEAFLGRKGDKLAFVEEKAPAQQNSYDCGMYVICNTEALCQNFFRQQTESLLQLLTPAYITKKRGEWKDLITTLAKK
SENP6 block – SENP6 protease inhibitors, primary screen, biochemical, luminescence, uHTS; inhibition, % at 10 µM; Sentrin-specific protease 6 (Homo sapiens), Q9GZR1; Recombinant SENP6 catalytic domain, aminoluciferin luminescence; AID 2599, 2010; hit rate 1.8% among 330,000;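 active = inhibition above about 50% at the single tested dose, limit read from the data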
SENP7 inh – SENP7 protease inhibitors, primary screen, biochemical, luminescence, uHTS | hit rate 1.5% among 330,000 | inhibition, % at 5 µM | recombinant SENP7, Z-RLRGG-aminoluciferin luminescence, 40 min;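 active = inhibition above about 50% at the single test dose, limit read from the data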
Platelet DG rel – inhibitors of platelet dense granule secretion, primary screen, cell-based, MLPCN, human platelets; inhibition, %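 (compounds screened at 7.5 µM in platelet-rich plasma)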; hit rate 0.22% among 300,000; human platelet-rich plasma, SFLLRN dense granule ATP release, luminescence; AID 1663, 2009;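 active = mean replicate score, as percent of positive control, at or above 50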
SENP8 block-2 – SENP8 protease inhibitors, primary screen, biochemical, luminescence. Sentrin-specific protease 8 (Homo sapiens), Q96LD8. hit rate 1.2% among 330,000. inhibition, % at 10 µM. purified SENP8, Z-RLRGG-aminoluciferin cleavage. AID 2540, 2010; in the data active = inhibition above about 50%
SENP8 inh conf – human SENP8 protease inhibitors, confirmation, biochemical, Nedd8 protein substrate, single concentration. hit rate 15% among 1,400. AID 624319, 2012. inhibition, % at 25 µM. purified SENP8, Nedd8-AMC/pro-Nedd8 cleavage fluorescence, 30 min. shares compounds with SENP8 block-1; in the data active = inhibition mostly above about 39%, no sharp cut-off; inactive = mostly below about 34%
Numbers stand for hits; – = inactive; · = not tested or not shown.

SMILES | SENP1 inh | SENP8 block-1 | SENP6 block | SENP7 inh | Platelet DG rel | SENP8 block-2 | SENP8 inh conf
Cc1c(Cl)cccc1NC(=O)CSC(C)c1nc2ccccc2c(=O)[nH]1 (centres undefined) | – | 27 | – | – | – | – | –
O=C(NC1CCCCC1)C(c1ccnc2ccccc12)N1CCc2ccccc2C1 (centres undefined) | – | 51 | · | · | · | · | 91
Nc1c(Br)cc(Br)c2c1[nH]c(=O)c1ccccc12 | – | 73.4 | · | · | · | · | –
COc1cc(N(C)C)c([N+](=O)[O-])cc1C(=O)NC(C)CNc1ccc([N+](=O)[O-])cc1Cl (centres undefined) | – | 42 | – | – | – | – | –
CCN1CCN(c2ccc([N+](=O)[O-])c(Sc3nc4ccccc4[nH]3)c2)CC1 | – | 41.3 | – | – | – | – | –
O=[N+]([O-])c1ccc(C=NNC(=S)NN=Cc2ccc([N+](=O)[O-])cc2)cc1 | – | 70.1 | · | · | · | · | –
CCc1ccc(-n2c(=O)c3c(C)c(C)sc3n(CC(=O)NCC3CCCO3)c2=O)cc1 (centres undefined) | – | – | – | – | – | – | ·
COc1ccc(NCc2ccc([N+](=O)[O-])s2)c(OC)c1 | – | 57.2 | · | · | · | · | 78.4
Cc1cccc(N2CC(C(=O)NC3CCCCCC3)CC2=O)c1C (centres undefined) | – | – | – | – | · | – | ·
CCOC(=O)[C@H]1[C@H]2COc3ccc(C)cc3[C@@H]2N2C(=O)CN(Cc3ccc(Cl)cc3)C(=O)[C@@]12C | – | – | – | – | · | – | ·
O=C(CC12CC3CC(CC(C3)C1)C2)NC(=S)Nc1ccc(CN2CCOCC2)cc1 | – | – | – | – | – | – | ·
Cc1ccccc1N=Cc1cccc(O)c1O | – | – | – | – | – | – | ·
CCCN1CCN(C(=O)c2noc3c2COc2ccc(C)cc2-3)CC1 | – | – | – | – | – | – | ·
COc1ccccc1C(=O)NCC(=O)N1CCN(c2ncccn2)CC1 | – | – | – | – | · | – | ·
O=C(CSc1nc2cc(Cl)ccc2s1)NCc1ccc2c(c1)OCO2 | – | 44.5 | – | – | – | – | –
COc1cc(C(c2c(C)[nH][nH]c2=O)c2c(C)[nH][nH]c2=O)ccc1OS(=O)(=O)c1ccccc1 | – | 42 | – | – | – | – | –
CC1CCC2C(=O)N(c3ccc(NC4CCN(Cc5ccccc5)CC4)c([N+](=O)[O-])c3)C(=O)C2C1 (centres undefined) | – | 47 | – | – | – | – | –
COc1ccc(C(=O)NC(=S)N2CCOCC2)cc1[N+](=O)[O-] | – | – | – | – | – | – | ·
NC(=O)CC(NC(=O)c1ccccc1)C(=O)O (centres undefined) | – | 42.4 | – | – | – | – | –
O=C(Nc1nc2c(s1)CCCC2)c1ccc2ncsc2c1 | – | – | – | – | – | – | ·
CC(C)[C@@H](C(=O)NC1CC1)N1C(=O)N2CCc3c([nH]c4ccccc34)[C@@]2(C)C1=O | – | 51 | – | – | – | – | –
O=C1c2cccc3cccc(c23)C(=O)C1(O)O | – | 51.7 | – | – | – | – | –
CN1CCC(=NNc2ccc(S(=O)(=O)N3CCOCC3)cc2[N+](=O)[O-])CC1 | – | – | – | – | – | – | ·
CCn1cc(C(=O)NCCCOC(C)C)c(=O)c2cc(S(=O)(=O)N3CCC(C)CC3)ccc21 | – | – | – | – | – | – | ·
CC(C)Cc1cc(C(=O)Nc2ccc(Br)cc2)no1 | – | – | – | – | – | – | ·
SMILES | SENP1 inh | SENP8 block-1 | SENP6 block | SENP7 inh | Platelet DG rel | SENP8 block-2 | SENP8 inh conf
Cc1cc(NC2=CC(=O)C(=O)c3ccccc32)no1 | – | – | · | · | · | · | ·
CC(OC(=O)CCN=C1NS(=O)(=O)c2ccccc21)C(=O)Nc1ccc(N(C)C)cc1 (centres undefined) | – | 45 | – | – | – | – | –
O=C1C2=C(c3ccccc31)[N+](=O)C1CCCCC1N2[O-] (centres undefined) | – | 84 | – | – | – | – | 61
C/C(=N\NC(=O)c1ccccn1)c1ccc(Cl)cc1 | – | 55 | – | – | – | – | –
Nc1ccn([C@@H]2O[C@H](C(=O)N3CCSC3)[C@@H](O)[C@H]2O)c(=O)n1 | – | – | · | · | · | · | ·
CCCCOC(=O)c1ccc(NC(=O)c2c(N)n(C)c(=O)[nH]c2=O)cc1 | · | · | – | – | – | – | ·
COc1cccc(C(O)c2nc(-c3cccc(C#N)c3)cs2)c1 (centres undefined) | – | – | · | · | · | · | ·
CCCN(CC(=O)Nc1ccccc1C)C(=O)COC(=O)c1cnc(C)cn1 | – | – | · | · | · | · | ·
COc1ccc(/C=N/NC(=O)c2nn(-c3ccc(C)c(C)c3)c(=O)c3ccccc23)cc1 | – | – | – | – | – | – | ·
CC(C)(C)c1ccc(CC(=O)N2CCC2(C)C(=O)NS(=O)(=O)c2ccc(Cl)s2)cc1 (centres undefined) | – | – | · | · | · | · | ·
Cc1cc2ccccn2c1C(=O)c1ccccc1F | – | 41 | – | – | – | – | –
CC(C)C[C@H](NC(=O)N1c2ccccc2NC(=O)[C@@H]1C(C)C)C(=O)N1CCC[C@@H]1C(=O)O | – | 55.7 | – | – | – | – | –
O=C(O)CCc1ccc(-c2ccc(Br)cc2)n1NC(=O)c1ccc([N+](=O)[O-])cc1 | – | 44 | – | – | – | – | –
O=C(Cc1ccccc1)Nc1nc2ccccc2s1 | – | – | – | – | – | – | ·
O=C(Cn1cc([N+](=O)[O-])cn1)NCc1ccccc1 | – | – | – | – | – | – | ·
COc1ccc(C(=O)c2sc(Nc3ccccc3)c(C(=O)Nc3ccc(OC)c(OC)c3)c2N)cc1 | – | 50.0 | – | – | – | – | –
O=[N+]([O-])c1ccc(Cl)cc1NCc1cccnc1 | – | 51 | – | – | – | – | –
CC(C)=CCC/C(C)=C/COc1ccc2ccc(=O)oc2c1 | – | – | – | – | – | – | ·
CC1(C)CC(=O)C=C(c2ccc3[nH]ccc3c2)C1 | – | – | – | – | – | – | ·
Cn1c2ccccc2c(=O)c2ccc(C#Cc3ccccn3)cc21 | · | · | – | – | – | – | ·
COc1ccc(-c2csc(NC3OC(=O)c4c3ccc(OC)c4OC)n2)cc1OC (centres undefined) | – | – | – | – | – | – | ·
O=C(NCCCN1CCN(c2ccccc2F)CC1)Nc1ccccc1[N+](=O)[O-] | – | 44 | – | – | – | – | –
CCOc1ccc(-c2noc(-c3cccnc3)n2)cc1OC | – | – | – | – | – | – | ·
CCOC(=O)c1c(C)n(C)c2ccc(OC(=O)c3ccco3)cc12 | – | – | – | – | – | – | ·
COc1ccc2cc(C(c3nnnn3C(C)(C)C)N3CCc4ccccc4C3)c(=O)[nH]c2c1 (centres undefined) | · | · | – | – | · | – | ·
